Measured values taken from ChEMBL document CHEMBL3745671, “Discovery of N-[5-(6-Chloro-3-cyano-1-methyl-1H-indol-2-yl)-pyridin-3-ylmethyl]-ethanesulfonamide, a Cortisol-Sparing CYP11B2 Inhibitor that Lowers Aldosterone in Human Subjects” (J Med Chem, 2015).
The source made the active and inactive calls. No cut-off for these calls is given here.

Legend:
Cynomolgus monkey [1] = test: Decrease in plasma cortisol level in chair-trained chronically cannulated cynomolgus monkey model measured after 24 hrs […]; assay type: functional, organism-based; conditions: Macaca fascicularis
Outline: (§1)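 Conscious chair-trained, chronically cannulated male cynomolgus monkeys; vascular access port via Huber needle. Baseline blood (heparin) before dosing; methylcellulose suspension po at 0.03, 0.1, 0.3 or 3 mg/kg (n=3/dose) or vehicle (n=6, same animals). ACTH(1–24) 3000 ng/kg iv 3 h post-dose; sampling 0.125–1 h post-ACTH, up to 8 h, and 23.5 and 24 h. Aldosterone and cortisol by RIA; drug by LC/MS/MS (LLOQ 0.26 nmol/L, lower values set to zero).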

Homo sapiens [2] = test: Decrease in plasma aldosterone level in po dosed human administered as bid measured over 24 hrs; assay type: functional, organism-based
Outline: (§2)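 Healthy male and female volunteers, 18-63 years, restricted sodium/potassium diet; double-blind randomized placebo-controlled, oral 30, 60, 100 or 200 mg bid (drug:placebo 5:2).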

[3] = Tmax in healthy human at 100 mg/kg, po bid; assay type: ADME, organism-based; conditions: in vivo
Outline: (§3)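 Double-blind, randomized, placebo-controlled study in healthy male and female volunteers aged 18-63 on a restricted sodium/potassium diet. Oral bid doses of 30, 60, 100 or 200 mg, drug:placebo 5:2. N per dose 10–17. AUCtau, Cmax and median Tmax reported; dose-normalized values are AUCtau/dose and Cmax/dose.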

[4] = Cmax in healthy human at 60 mg/kg, po bid; assay type: ADME, organism-based; design: dose 60 mg/kg, route oral; conditions: in vivo; outline: as §3
[5] = Clearance in continuous angiotensin-2 infusion Sprague-Dawley rat model at 3 mg/kg, po and 1 mg/kg, iv; assay type: ADME, organism-based; conditions: in vivo
Homo sapiens [6] = test: Dose normalized AUCtau in healthy human at 200 mg/kg, po bid; assay type: ADME, organism-based; conditions: in vivo; outline: as §3
Plasma [7] = test: Drug uptake in plasma of po dosed chair-trained chronically cannulated cynomolgus monkey model compound administered followed by ACTH challenge for 3 hrs measured up to 8 hrs post challenge by LC/MS/MS analysis; assay type: ADME, organism-based, Macaca fascicularis; conditions: in vivo; outline: as §1
[8] = Cmax in healthy human at 100 mg/kg, po bid; assay type: ADME, organism-based; design: dose 100 mg/kg, route oral; conditions: in vivo; outline: as §3
Homo sapiens [9] = test: Decrease in urinary aldosterone excretion in po dosed human administered as bid measured over 24 hrs; assay type: functional, organism-based; conditions: Urine; outline: as §2
Homo sapiens [10] = test: Dose normalized AUCtau in healthy human at 100 mg/kg, po bid; assay type: ADME, organism-based; conditions: in vivo; outline: as §3
[11] = Tmax in healthy human at 200 mg/kg, po bid; assay type: ADME, organism-based; conditions: in vivo; outline: as §3
[12] = Half life in continuous angiotensin 2 infusion Sprague-Dawley rat model at 3 mg/kg, po and 1 mg/kg, iv; assay type: ADME, organism-based; conditions: in vivo
Homo sapiens [13] = test: Dose normalized AUCtau in healthy human at 60 mg/kg, po bid; assay type: ADME, organism-based; conditions: in vivo; outline: as §3
[14] = Half life in rat liver microsomes after 30 mins by LC/MS/MS analysis; assay type: ADME
[15] = AUC (0 to 24 hrs) in continuous angiotensin 2 infusion Sprague-Dawley rat model at 3 mg/kg, po; assay type: ADME, organism-based; design: time < 24 hr, dose 3 mg/kg, route oral; conditions: in vivo
Outline: (§4)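 Male Sprague Dawley rats, 200–300 g. IV: 0.3 mg/1 mL/kg (free base) slow injection via jugular vein, n=2. Oral gavage at 1 mg/5 mL/kg or 3 mg/5 mL/kg in solution, n=3. Jugular catheter blood at 5 min (iv only), 0.25–8 h into EDTA; plasma after protein precipitation with acetonitrile containing internal standard, HPLC-MS; noncompartmental parameters.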

Homo sapiens [16] = test: Toxicity in human assessed as increase in urinary 11-deoxycortisol level at 30 to 200 mg/kg, po bid measured over 24 hrs; assay type: organism-based, Urine; conditions: in vivo, in the assay text read “30 to 200 mg” for “30 to 200 mg/kg”; outline: as §2
Homo sapiens [17] = test: Dose normalized Cmax in healthy human at 30 mg/kg, po bid; assay type: ADME, organism-based; conditions: in vivo; outline: as §3
CYP19 (aromatase) = biological target: T1, CYP19 (aromatase) (Homo sapiens, UniProt P11511); test: Inhibition of human CYP19 at 10 uM preincubated for 10 mins with NADPH followed by protein addition measured after 90 mins by fluorometric analysis
T1 sequence (P11511 whole entry): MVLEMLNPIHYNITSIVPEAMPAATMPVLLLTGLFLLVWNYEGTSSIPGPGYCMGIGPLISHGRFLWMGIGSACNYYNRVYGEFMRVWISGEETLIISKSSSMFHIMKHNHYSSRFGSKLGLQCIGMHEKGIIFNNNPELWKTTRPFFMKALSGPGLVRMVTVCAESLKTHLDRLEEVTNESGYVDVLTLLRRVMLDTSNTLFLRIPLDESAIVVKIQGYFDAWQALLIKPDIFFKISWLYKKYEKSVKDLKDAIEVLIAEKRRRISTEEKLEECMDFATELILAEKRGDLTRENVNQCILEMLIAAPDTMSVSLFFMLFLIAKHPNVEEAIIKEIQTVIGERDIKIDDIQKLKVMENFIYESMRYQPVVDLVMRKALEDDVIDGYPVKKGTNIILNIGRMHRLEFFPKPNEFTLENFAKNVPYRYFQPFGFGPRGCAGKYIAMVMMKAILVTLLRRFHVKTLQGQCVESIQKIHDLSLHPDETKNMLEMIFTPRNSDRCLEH

Homo sapiens [18] = test: Decrease in plasma aldosterone level in human at 200 mg/kg, po bid measured over 24 hrs; assay type: functional; conditions: in the assay text read “200 mg” for “200 mg/kg”; outline: as §2
[19] = Oral bioavailability in continuous angiotensin 2 infusion Sprague-Dawley rat model at 3 mg/kg; assay type: ADME, organism-based; conditions: in vivo; outline: as §4
[20] = Tmax in healthy human at 30 mg/kg, po bid; assay type: ADME, organism-based; conditions: in vivo; outline: as §3
Homo sapiens [21] = test: Toxicity in human assessed as decrease in urinary cortisol level at 30 to 200 mg/kg, po bid measured over 24 hrs; assay type: organism-based, Urine; conditions: in vivo, in the assay text read “30 to 200 mg” for “30 to 200 mg/kg”; outline: as §2
[22] = Cmax in healthy human at 200 mg/kg, po bid; assay type: ADME, organism-based; design: dose 200 mg/kg, route oral; conditions: in vivo; outline: as §3
Homo sapiens [23] = test: Decrease in urinary aldosterone excretion in human at 200 mg/kg, po bid measured over 24 hrs; assay type: functional, Urine; conditions: in the assay text read “200 mg” for “200 mg/kg”; outline: as §2
Plasma [24] = test: Drug uptake in plasma of chair-trained chronically cannulated cynomolgus monkey model at 0.03 to 3 mg/kg, po compound administered followed by ACTH challenge for 3 hrs measured at 24 hrs by LC/MS/MS analysis; assay type: ADME, organism-based, Macaca fascicularis; conditions: in vivo; outline: as §1
[25] = Tmax in healthy human at 60 mg/kg, po bid; assay type: ADME, organism-based; conditions: in vivo; outline: as §3
Cynomolgus monkey [26] = test: Decrease in ACTH-stimulated plasma aldosterone level in po dosed chair-trained chronically cannulated cynomolgus monkey model compound administered followed by ACTH challenge for 3 hrs measured after 24 hrs by LC/MS/MS analysis; assay type: functional, organism-based; conditions: Macaca fascicularis; outline: as §1
[27] = Equilibrium solubility of the compound in buffer at pH 6.8; assay type: physicochemical
Outline: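 Equilibrium solubility measured in buffer at pH 6.8.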

[28] = Half life in human liver microsomes after 30 mins by LC/MS/MS analysis; assay type: ADME
Homo sapiens [29] = test: Dose normalized AUCtau in healthy human at 30 mg/kg, po bid; assay type: ADME, organism-based; conditions: in vivo; outline: as §3
Homo sapiens [30] = test: Dose normalized Cmax in healthy human at 100 mg/kg, po bid; assay type: ADME, organism-based; conditions: in vivo; outline: as §3
Cynomolgus monkey [31] = test: Decrease in ACTH-stimulated plasma aldosterone level in chair-trained chronically cannulated cynomolgus monkey model at 3 mg/kg, po compound administered followed by ACTH challenge for 3 hrs measured by radioimmunoassay; design: scale not given: the % may be the effect or the level left
Homo sapiens [32] = test: Dose normalized Cmax in healthy human at 200 mg/kg, po bid; assay type: ADME, organism-based; conditions: in vivo; outline: as §3

Tmax [3]: 4 h | Cmax [4]: 173 ng/mL | clearance [5]: 18 mL/min/kg | AUC/dose (Homo sapiens [6]): 10.9 ng·h/mL/mg | Drug uptake (Plasma [7]): Dose-dependent effect | Cmax [8]: 173 ng/mL | AUC/dose (Homo sapiens [10]): 12.7 ng·h/mL/mg | Tmax [11]: 4 h | half-life [12]: 1.1 h | AUC/dose (Homo sapiens [13]): 17.1 ng·h/mL/mg | half-life [14]: 0.467 h | AUC(0-t) at 24 h [15]: 5.79 µM·h | Cmax/dose (Homo sapiens [17]): 3.9 ng/mL | inhibition at 1.5 h, 10 µM (CYP19 (aromatase)): 82% | bioavailability [19]: 84% | Tmax [20]: 4 h | Cmax [22]: 306 ng/mL | Drug uptake (Plasma [24]): Active | Tmax [25]: 3 h | EC50 (Cynomolgus monkey [26]): 8.5 nM | solubility thermodynamic [27]: < 5 µM | half-life [28]: 1.28 h | AUC/dose (Homo sapiens [29]): 25.6 ng·h/mL/mg | Cmax/dose (Homo sapiens [30]): 1.7 ng/mL | Cmax/dose (Homo sapiens [32]): 1.5 ng/mL
SMILES: CCS(=O)(=O)NCc1cncc(-c2c(C#N)c3ccc(Cl)cc3n2C)c1
Activity (Cynomolgus monkey [1]): inactive | Activity (Homo sapiens [2]): Dose-dependent effect | Activity (Homo sapiens [9]): Dose-dependent effect | Activity (Homo sapiens [16]): Non-toxic | %max (Homo sapiens [18]): 70% | Activity (Homo sapiens [21]): Non-toxic | %max (Homo sapiens [23]): 70% | Activity (Cynomolgus monkey [26]): Dose-dependent effect | ED50 (Cynomolgus monkey [26]; po): 0.061 mg/kg | Activity (Cynomolgus monkey [31]): 95%
